Data: ChEMBL document CHEMBL2010755, “Synthesis of new sulfonamides as lipoxygenase inhibitors” (Bioorg Med Chem, 2012)

Tests used:
[1] = Inhibition of lipoxygenase using linoleic acid as substrate at 0.5 mM after 10 mins preincubation
Procedure, shortened: (§1)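 Purified lipoxygenase (600 units per well) in 100 mM sodium phosphate buffer pH 8.0, with test compound. Pre-read at 234 nm, preincubated 10 min at 25 °C, then started with linoleic acid. Absorbance change at 234 nm read after 6 min. Percent inhibition tested at 0.5 mM. IC50 obtained from dilutions of compounds exceeding 50% inhibition. Triplicates, mean ± SEM.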

[2] = Inhibition of lipoxygenase using linoleic acid as substrate after 10 mins preincubation; procedure, shortened: as §1

Row | SMILES | inhibition [1] | IC50 [2]
1 | O=c1c(O)c(-c2ccc(O)c(O)c2)oc2cc(O)cc(O)c12 [QUERCETIN] |  | 37.1 µM
2 | CC(C)=CCN(c1ccc(C(=O)O)cc1)S(=O)(=O)c1ccc(C)cc1 | 98.7% | 15.8 µM
3 | Cc1ccc(S(=O)(=O)N(C(=O)c2ccc(Cl)cc2)c2ccc(C(=O)O)cc2)cc1 | 98.1% | 176 µM
4 | CCCCN(c1ccc(C(=O)O)cc1)S(=O)(=O)c1ccc(C)cc1 | 99.4% | 61.4 µM
5 | COC(=O)c1ccc(N(C)S(=O)(=O)c2ccc(C)cc2)cc1 | 88.5% | 189 µM
6 | Cc1ccc(S(=O)(=O)Nc2ccc(C(=O)OCC#N)cc2)cc1 | 97% | 232 µM
7 | Cc1ccc(S(=O)(=O)N(C(=O)c2ccccc2)c2ccc(C(=O)O)cc2)cc1 | 99% | 91.7 µM
8 | O=c1cc(-c2ccccc2)oc2cc(O)c(O)c(O)c12 [BAICALEIN] |  | 22.4 µM
9 | CCCN(c1ccc(C(=O)O)cc1)S(=O)(=O)c1ccc(C)cc1 | 40% | > 500 µM
10 | Cc1ccc(S(=O)(=O)Nc2ccc(C(=O)O)cc2)cc1 | 99.4% | 139 µM
11 | Cc1ccc(S(=O)(=O)N(Cc2ccccc2)c2ccc(C(=O)O)cc2)cc1 | 85.1% | 59.1 µM

Second part, the molecule after the results:

Row | inhibition [1] | IC50 [2] | SMILES
12 | 21.9% | > 600 µM | Cc1ccc(S(=O)(=O)N(CCCl)c2ccc(C(=O)O)cc2)cc1
13 | 97.6% | 231 µM | CCOC(=O)c1ccc(N(CC)S(=O)(=O)c2ccc(C)cc2)cc1
14 | 26.9% | > 600 µM | Cc1ccc(S(=O)(=O)N(C/C=C/c2ccccc2)c2ccc(C(=O)OC/C=C/c3ccccc3)cc2)cc1
15 | 98.6% | 68.6 µM | CCCCCN(c1ccc(C(=O)O)cc1)S(=O)(=O)c1ccc(C)cc1
16 | 96.2% | 219 µM | C=CCN(c1ccc(C(=O)O)cc1)S(=O)(=O)c1ccc(C)cc1
